Legend:
[1] = biological target: T1, 5-hydroxytryptamine receptor 4 (Homo sapiens, UniProt Q13639); assay: Displacement of [3H]GR113808 from human 5HT4 receptor expressed in HEK293 cells by liquid scintillation counting; format: cell-based
Procedure, shortened: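 Membranes from HEK293 line stably expressing human 5-HT4(b) at high level (5000 fmol/mg). Incubated with 0.3 nM [3H]GR113808 and 21 competitor concentrations in Tris-HCl pH 7.5, EDTA, EGTA, 2 mM MgCl2, ascorbate, 0.1% BSA, 100 µM GTP, room temperature 1 h. Filtered onto PEI-soaked filters, washed, scintillation counted. Ki derived from IC50 via Ki = IC50/(1+L/Kd).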

[2] = biological target: T1, 5-hydroxytryptamine receptor 4; assay: Antagonistic activity at human 5HT4 receptor expressed in HEK293 cells assessed as inhibition of 5-HT stimulated ADCY activity after 20 mins; format: functional, cell-based
Procedure, shortened: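 Membranes from HEK293 cells stably expressing human 5-HT4(b) at low level (400 fmol/mg). Adenylyl cyclase activity was stimulated by 1 µM 5-HT with 21 antagonist concentrations, 0.1 mM [α-32P]ATP, 4 mM MgCl2, 1 mM IBMX, GTP and ATP-regenerating system, 32 °C, 20 min. [32P]cAMP was isolated on Dowex/alumina columns. IC50 was fitted by non-linear regression and Kb calculated using 5-HT EC50.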

[3] = Lipophilicity, log D of the compound in octanol buffer at pH 7.4; format: physicochemical
Procedure, shortened: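 Distribution between octanol and aqueous buffer at pH 7.4. Both phases were diluted and ligand concentration in each measured by HPLC. Not determined where micelles formed.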

[4] = Half life in bovine plasma by HPLC; format: ADME, Bos taurus; conditions: cattle
Procedure, shortened: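 Ester incubated at 40 µM initial concentration in bovine plasma at 37 °C for up to 10 h. Aliquots were removed at intervals and H3PO4 added to release protein-bound drug. Parent ester and free-acid degradation product were quantified by HPLC, and half-life was calculated.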

[5] = biological target: T1, 5-hydroxytryptamine receptor 4; assay: Antagonistic activity at human 5HT4 receptor expressed in HEK293 cells; format: functional, cell-based
[6] = biological target: Histamine H3 receptor (Homo sapiens, UniProt Q9Y5N1); assay: Binding affinity to Histamine receptor H3
Histamine H3 receptor, sequence (Q9Y5N1 whole entry): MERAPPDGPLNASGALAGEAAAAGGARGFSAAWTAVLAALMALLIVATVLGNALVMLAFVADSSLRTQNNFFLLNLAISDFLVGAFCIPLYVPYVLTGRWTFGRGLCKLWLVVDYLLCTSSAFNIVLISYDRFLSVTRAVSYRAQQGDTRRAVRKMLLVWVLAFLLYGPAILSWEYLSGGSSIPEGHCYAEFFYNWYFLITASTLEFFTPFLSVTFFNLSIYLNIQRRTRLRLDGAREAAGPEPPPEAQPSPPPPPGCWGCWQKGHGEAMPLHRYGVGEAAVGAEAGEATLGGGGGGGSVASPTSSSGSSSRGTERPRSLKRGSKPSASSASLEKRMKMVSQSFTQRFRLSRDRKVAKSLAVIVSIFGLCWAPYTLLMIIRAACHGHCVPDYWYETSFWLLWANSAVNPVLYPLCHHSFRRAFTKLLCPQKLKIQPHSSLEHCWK

[7] = biological target: 5-hydroxytryptamine receptor 1A (Homo sapiens, UniProt P08908); assay: Binding affinity to 5HT1A receptor
[8] = Binding affinity to GABA receptor BDZ-site
[9] = biological target: 5-hydroxytryptamine receptor 5A (Homo sapiens, UniProt P47898); assay: Binding affinity to 5HT5A receptor
[10] = biological target: Alpha-1D adrenergic receptor (Homo sapiens, UniProt P25100); assay: Binding affinity to Alpha-1D adrenergic receptor
[11] = biological target: Kappa-type opioid receptor (Homo sapiens, UniProt P41145); assay: Binding affinity to opioid receptor KOR
[12] = biological target: Alpha-2C adrenergic receptor (Homo sapiens, UniProt P18825); assay: Binding affinity to Alpha-2C adrenergic receptor
[13] = biological target: Mu-type opioid receptor (Homo sapiens, UniProt P35372); assay: Binding affinity to opioid receptor MOR
[14] = biological target: Delta-type opioid receptor (Homo sapiens, UniProt P41143); assay: Binding affinity to opioid receptor DOR
Delta-type opioid receptor, sequence (P41143 whole entry): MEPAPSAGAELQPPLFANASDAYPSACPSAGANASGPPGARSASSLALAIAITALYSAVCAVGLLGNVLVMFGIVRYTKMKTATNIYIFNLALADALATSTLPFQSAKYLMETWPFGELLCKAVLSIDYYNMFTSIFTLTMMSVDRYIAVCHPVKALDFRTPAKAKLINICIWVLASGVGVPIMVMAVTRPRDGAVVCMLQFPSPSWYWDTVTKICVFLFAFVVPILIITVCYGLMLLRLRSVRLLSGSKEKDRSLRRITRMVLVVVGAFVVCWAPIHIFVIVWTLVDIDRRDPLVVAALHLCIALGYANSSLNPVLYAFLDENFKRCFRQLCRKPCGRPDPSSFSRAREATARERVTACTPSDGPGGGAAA

[15] = biological target: 5-hydroxytryptamine receptor 1B (Homo sapiens, UniProt P28222); assay: Binding affinity to 5HT1B receptor
5-hydroxytryptamine receptor 1B, sequence (P28222 whole entry): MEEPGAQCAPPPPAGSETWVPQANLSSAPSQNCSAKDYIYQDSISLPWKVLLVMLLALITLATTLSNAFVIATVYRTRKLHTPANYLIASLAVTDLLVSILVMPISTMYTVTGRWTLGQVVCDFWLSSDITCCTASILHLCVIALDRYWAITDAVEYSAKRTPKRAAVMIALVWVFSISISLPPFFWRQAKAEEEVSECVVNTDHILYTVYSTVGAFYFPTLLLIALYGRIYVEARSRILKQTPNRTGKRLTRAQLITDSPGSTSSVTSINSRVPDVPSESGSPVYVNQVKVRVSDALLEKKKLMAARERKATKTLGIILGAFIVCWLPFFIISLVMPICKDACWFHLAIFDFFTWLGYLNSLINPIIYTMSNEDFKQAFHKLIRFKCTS

[16] = biological target: 5-hydroxytryptamine receptor 2C (Homo sapiens, UniProt P28335); assay: Binding affinity to 5HT2C receptor
5-hydroxytryptamine receptor 2C, sequence (P28335 whole entry): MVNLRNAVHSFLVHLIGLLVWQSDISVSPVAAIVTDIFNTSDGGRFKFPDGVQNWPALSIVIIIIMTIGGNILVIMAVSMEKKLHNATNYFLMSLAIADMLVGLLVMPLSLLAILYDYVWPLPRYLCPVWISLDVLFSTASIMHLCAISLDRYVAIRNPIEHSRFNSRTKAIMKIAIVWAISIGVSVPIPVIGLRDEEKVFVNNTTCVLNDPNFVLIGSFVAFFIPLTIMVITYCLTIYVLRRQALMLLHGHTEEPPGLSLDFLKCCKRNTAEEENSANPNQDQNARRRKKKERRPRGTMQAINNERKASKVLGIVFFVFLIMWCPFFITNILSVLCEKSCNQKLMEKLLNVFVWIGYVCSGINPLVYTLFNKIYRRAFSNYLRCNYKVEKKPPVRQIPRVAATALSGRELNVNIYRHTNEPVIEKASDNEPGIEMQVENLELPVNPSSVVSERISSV

[17] = biological target: D(1A) dopamine receptor (Homo sapiens, UniProt P21728); assay: Binding affinity to dopamine receptor D1
D(1A) dopamine receptor, sequence (P21728 whole entry): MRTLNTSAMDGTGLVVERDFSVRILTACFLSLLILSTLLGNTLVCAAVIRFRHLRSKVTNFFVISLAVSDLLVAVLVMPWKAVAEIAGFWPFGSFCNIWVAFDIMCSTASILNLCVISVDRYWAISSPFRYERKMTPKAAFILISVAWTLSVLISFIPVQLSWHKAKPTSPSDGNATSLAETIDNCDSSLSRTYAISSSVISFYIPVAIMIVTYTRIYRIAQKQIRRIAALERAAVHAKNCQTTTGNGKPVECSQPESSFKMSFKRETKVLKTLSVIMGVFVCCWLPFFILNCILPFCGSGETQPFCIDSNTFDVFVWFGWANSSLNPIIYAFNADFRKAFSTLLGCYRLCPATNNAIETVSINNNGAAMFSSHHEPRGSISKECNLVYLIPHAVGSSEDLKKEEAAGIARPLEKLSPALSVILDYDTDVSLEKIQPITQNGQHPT

[18] = biological target: Muscarinic acetylcholine receptor M5 (Homo sapiens, UniProt P08912); assay: Binding affinity to muscarinic acetylcholine receptor M5
Muscarinic acetylcholine receptor M5, sequence (P08912 whole entry): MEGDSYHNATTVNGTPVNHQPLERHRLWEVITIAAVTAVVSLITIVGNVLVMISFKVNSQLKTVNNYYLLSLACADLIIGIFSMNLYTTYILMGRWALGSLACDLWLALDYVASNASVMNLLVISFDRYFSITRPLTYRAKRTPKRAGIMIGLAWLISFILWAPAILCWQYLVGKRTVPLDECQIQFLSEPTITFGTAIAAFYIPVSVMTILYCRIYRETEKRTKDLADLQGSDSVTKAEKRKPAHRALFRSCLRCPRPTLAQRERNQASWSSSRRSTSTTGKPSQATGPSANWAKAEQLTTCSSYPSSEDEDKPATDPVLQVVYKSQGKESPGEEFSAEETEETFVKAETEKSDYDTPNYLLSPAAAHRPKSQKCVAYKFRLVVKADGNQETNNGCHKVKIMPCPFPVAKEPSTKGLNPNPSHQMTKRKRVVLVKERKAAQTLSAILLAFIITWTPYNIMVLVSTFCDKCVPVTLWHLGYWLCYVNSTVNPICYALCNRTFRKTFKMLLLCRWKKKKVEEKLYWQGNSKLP

[19] = biological target: Muscarinic acetylcholine receptor M4 (Homo sapiens, UniProt P08173); assay: Binding affinity to muscarinic acetylcholine receptor M4
[20] = biological target: 5-hydroxytryptamine receptor 6 (Homo sapiens, UniProt P50406); assay: Binding affinity to 5HT6 receptor
[21] = biological target: Beta-2 adrenergic receptor (Homo sapiens, UniProt P07550); assay: Binding affinity to beta2 adrenergic receptor
[22] = biological target: Beta-3 adrenergic receptor (Homo sapiens, UniProt P13945); assay: Binding affinity to beta3 adrenergic receptor
[23] = biological target: 5-hydroxytryptamine receptor 2A (Homo sapiens, UniProt P28223); assay: Binding affinity to 5HT2A receptor
5-hydroxytryptamine receptor 2A, sequence (P28223 whole entry): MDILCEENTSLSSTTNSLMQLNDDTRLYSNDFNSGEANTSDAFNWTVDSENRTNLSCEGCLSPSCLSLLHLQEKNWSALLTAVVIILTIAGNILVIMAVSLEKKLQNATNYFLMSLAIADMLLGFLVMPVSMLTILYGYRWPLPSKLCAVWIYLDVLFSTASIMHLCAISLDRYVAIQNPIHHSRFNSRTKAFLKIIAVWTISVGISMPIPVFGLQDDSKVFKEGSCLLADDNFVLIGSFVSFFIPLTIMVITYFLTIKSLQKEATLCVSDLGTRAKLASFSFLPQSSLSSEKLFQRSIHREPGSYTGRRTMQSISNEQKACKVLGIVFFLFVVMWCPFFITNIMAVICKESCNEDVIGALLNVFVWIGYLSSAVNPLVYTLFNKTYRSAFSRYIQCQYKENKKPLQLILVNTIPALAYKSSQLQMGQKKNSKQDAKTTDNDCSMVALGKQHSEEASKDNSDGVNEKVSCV

[24] = biological target: Alpha-1B adrenergic receptor (Homo sapiens, UniProt P35368); assay: Binding affinity to Alpha-1B adrenergic receptor
[25] = biological target: D(1B) dopamine receptor (Homo sapiens, UniProt P21918); assay: Binding affinity to dopamine receptor D5
[26] = biological target: 5-hydroxytryptamine receptor 1D (Homo sapiens, UniProt P28221); assay: Binding affinity to 5HT1D receptor
[27] = biological target: Alpha-2A adrenergic receptor (Homo sapiens, UniProt P08913); assay: Binding affinity to alpha2A adrenergic receptor
[28] = Binding affinity to GABA-A receptor muscimol site
[29] = Binding affinity to opioid receptor Sigma2
[30] = biological target: Sodium-dependent dopamine transporter (Homo sapiens, UniProt Q01959); assay: Binding affinity to DAT
[31] = biological target: D(2) dopamine receptor (Homo sapiens, UniProt P14416); assay: Binding affinity to dopamine receptor D2
[32] = biological target: Histamine H2 receptor (Homo sapiens, UniProt P25021); assay: Binding affinity to Histamine receptor H2
[33] = biological target: D(4) dopamine receptor (Homo sapiens, UniProt P21917); assay: Binding affinity to dopamine receptor D4
[34] = biological target: Alpha-2B adrenergic receptor (Homo sapiens, UniProt P18089); assay: Binding affinity to alpha2B adrenergic receptor
[35] = biological target: D(3) dopamine receptor (Homo sapiens, UniProt P35462); assay: Binding affinity to dopamine receptor D3
D(3) dopamine receptor, sequence (P35462 whole entry): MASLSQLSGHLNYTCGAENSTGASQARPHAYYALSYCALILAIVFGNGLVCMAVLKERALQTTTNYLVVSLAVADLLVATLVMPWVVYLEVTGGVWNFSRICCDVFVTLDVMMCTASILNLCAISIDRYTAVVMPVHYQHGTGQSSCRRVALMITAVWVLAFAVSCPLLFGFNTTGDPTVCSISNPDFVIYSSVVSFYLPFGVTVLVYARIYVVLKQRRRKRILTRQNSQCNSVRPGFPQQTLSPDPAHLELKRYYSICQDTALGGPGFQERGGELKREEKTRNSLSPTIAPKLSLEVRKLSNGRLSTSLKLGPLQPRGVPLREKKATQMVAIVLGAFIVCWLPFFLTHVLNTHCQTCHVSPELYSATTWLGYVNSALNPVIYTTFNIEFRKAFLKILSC

[36] = biological target: 5-hydroxytryptamine receptor 2B (Homo sapiens, UniProt P41595); assay: Binding affinity to 5HT2B receptor
[37] = biological target: Muscarinic acetylcholine receptor M2 (Homo sapiens, UniProt P08172); assay: Binding affinity to muscarinic acetylcholine receptor M2
[38] = biological target: Histamine H4 receptor (Homo sapiens, UniProt Q9H3N8); assay: Binding affinity to Histamine receptor H4
[39] = biological target: Beta-1 adrenergic receptor (Homo sapiens, UniProt P08588); assay: Binding affinity to beta1 adrenergic receptor
[40] = biological target: Muscarinic acetylcholine receptor M1 (Homo sapiens, UniProt P11229); assay: Binding affinity to muscarinic acetylcholine receptor M1
Muscarinic acetylcholine receptor M1, sequence (P11229 whole entry): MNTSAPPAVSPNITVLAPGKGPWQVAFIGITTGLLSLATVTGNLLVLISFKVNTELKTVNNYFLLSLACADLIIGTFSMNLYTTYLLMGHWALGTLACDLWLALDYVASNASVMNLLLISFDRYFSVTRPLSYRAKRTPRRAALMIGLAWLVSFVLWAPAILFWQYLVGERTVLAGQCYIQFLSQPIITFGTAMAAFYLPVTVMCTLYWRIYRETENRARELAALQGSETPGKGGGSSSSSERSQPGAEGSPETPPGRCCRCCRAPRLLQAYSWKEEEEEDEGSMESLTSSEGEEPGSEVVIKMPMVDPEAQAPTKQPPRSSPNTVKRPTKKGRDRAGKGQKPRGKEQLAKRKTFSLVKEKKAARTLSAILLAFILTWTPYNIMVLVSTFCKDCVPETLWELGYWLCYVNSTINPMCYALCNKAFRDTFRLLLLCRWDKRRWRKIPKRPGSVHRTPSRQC

[41] = biological target: 5-hydroxytryptamine receptor 3A (Homo sapiens, UniProt P46098); assay: Binding affinity to 5HT3 receptor
[42] = biological target: Sodium-dependent serotonin transporter (Homo sapiens, UniProt P31645); assay: Binding affinity to SERT
[43] = biological target: 5-hydroxytryptamine receptor 7 (Homo sapiens, UniProt P34969); assay: Binding affinity to 5HT7 receptor
[44] = biological target: Muscarinic acetylcholine receptor M3 (Homo sapiens, UniProt P20309); assay: Binding affinity to muscarinic acetylcholine receptor M3
[45] = biological target: Histamine H1 receptor (Homo sapiens, UniProt P35367); assay: Binding affinity to Histamine receptor H1
[46] = biological target: 5-hydroxytryptamine receptor 1E (Homo sapiens, UniProt P28566); assay: Binding affinity to 5HT1E receptor
5-hydroxytryptamine receptor 1E, sequence (P28566 whole entry): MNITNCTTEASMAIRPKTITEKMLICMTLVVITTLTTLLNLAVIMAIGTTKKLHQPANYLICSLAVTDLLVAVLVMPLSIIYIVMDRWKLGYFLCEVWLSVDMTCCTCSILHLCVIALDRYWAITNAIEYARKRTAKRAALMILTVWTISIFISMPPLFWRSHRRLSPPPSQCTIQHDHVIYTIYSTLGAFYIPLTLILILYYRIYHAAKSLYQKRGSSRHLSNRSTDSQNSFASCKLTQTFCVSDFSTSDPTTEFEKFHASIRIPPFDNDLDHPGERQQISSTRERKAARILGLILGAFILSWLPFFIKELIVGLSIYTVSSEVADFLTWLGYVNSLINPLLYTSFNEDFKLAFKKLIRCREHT

[47] = biological target: Alpha-1A adrenergic receptor (Homo sapiens, UniProt P35348); assay: Binding affinity to alpha1A adrenergic receptor

T1 sequence (Q13639 whole entry): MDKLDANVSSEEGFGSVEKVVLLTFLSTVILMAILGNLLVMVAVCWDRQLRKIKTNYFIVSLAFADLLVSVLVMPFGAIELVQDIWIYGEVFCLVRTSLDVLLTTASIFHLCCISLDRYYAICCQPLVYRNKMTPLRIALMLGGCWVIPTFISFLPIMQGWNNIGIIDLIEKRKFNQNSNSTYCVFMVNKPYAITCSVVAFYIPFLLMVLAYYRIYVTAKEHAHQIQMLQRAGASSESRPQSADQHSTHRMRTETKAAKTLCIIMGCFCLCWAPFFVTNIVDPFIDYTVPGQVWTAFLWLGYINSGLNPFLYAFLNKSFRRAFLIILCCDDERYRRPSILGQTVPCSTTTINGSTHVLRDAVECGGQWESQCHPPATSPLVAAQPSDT

With `O=C(O)CCCCCCCCCCCN1CCC(CNC(=O)c2c3n(c4ccccc24)CCCO3)CC1` the Ki [1] was 2.45 nM and the pKb [2] was 8.97.

With `CC(C)(C)C(=O)OCOC(=O)c1ccc(CN2CCC(CNC(=O)c3c4n(c5ccccc35)CCCO4)CC2)cc1` the Ki [1] was 0.339 nM, the pKb [2] was 9.07 and the logD [3] was 2.3.

`CC(C)(C)OC(=O)CN1CCC(CNC(=O)c2c3n(c4ccccc24)CCCO3)CC1` showed a Ki [1] of 0.759 nM and a pKb [2] of 9.01.

Compound `O=C(CCCN1CCC(CNC(=O)c2c3n(c4ccccc24)CCCO3)CC1)OCc1ccccc1` has a Ki [1] of 0.0427 nM, a pKb [2] of 9.85 and a half-life [4] of 20 min.

With `O=C(O)CCCN1CCC(COC(=O)c2c[nH]c3ccccc23)CC1` the pKb [2] was 8.16 and the Ki [5] was 0.000813 µM.

With `CC(C)(C)C(=O)OCOC(=O)CCCCCN1CCC(CNC(=O)c2c3n(c4ccccc24)CCCO3)CC1` the Ki [1] was 0.0646 nM and the pKb [2] was 9.83.

In the case of `O=C(O)CCCCCN1CCC(CNC(=O)c2c3n(c4ccccc24)CCCO3)CC1`, the Ki [6] is reported as > 10 µM, the Ki [7] is reported as > 10 µM and the pKi [8] is reported as < 5. The Ki [9] was > 10 µM, the Ki [10] was > 10 µM and the Ki [11] was > 10 µM. For the same compound, the Ki [12] was > 10 µM, the Ki [13] was > 10 µM and the Ki [14] was > 10 µM. The Ki [15] was > 10 µM, the Ki [16] was > 10 µM and the Ki [17] was > 10 µM. For the same compound, the Ki [18] was > 10 µM, the Ki [19] was > 10 µM and the Ki [20] was > 10 µM. For the same compound, the Ki [21] was > 10 µM, the Ki [22] was > 10 µM and the Ki [1] was 1.55 nM. The pKb [2] was 7.94, the Ki [23] was > 10 µM and the Ki [24] was > 10 µM. The Ki [25] was > 10 µM, the Ki [26] was > 10 µM and the Ki [27] was > 10 µM. For the same compound, the pKi [28] was < 5, the pKi [29] was < 5 and the Ki [30] was > 10 µM. The Ki [31] was > 10 µM, the Ki [32] was > 10 µM and the Ki [33] was > 10 µM. The Ki [34] was > 10 µM, the Ki [35] was > 10 µM and the Ki [36] was > 10 µM. The Ki [37] was > 10 µM, the Ki [38] was > 10 µM and the Ki [39] was > 10 µM. The Ki [40] was > 10 µM, the logD [3] was -1.3 and the Ki [41] was > 10 µM. For the same compound, the Ki [42] was > 10 µM, the Ki [43] was > 10 µM and the Ki [44] was > 10 µM. For the same compound, the Ki [45] was > 10 µM, the Ki [46] was > 10 µM and the Ki [47] was > 10 µM.

`CCOC(=O)CCCN1CCC(CNC(=O)c2c3n(c4ccccc24)CCCO3)CC1` gave a Ki [1] of 0.102 nM, a pKb [2] of 9.43 and a half-life [4] of 30 min.

Work on `CCOP(=O)(CCN1CCC(CNC(=O)c2c3n(c4ccccc24)CCCO3)CC1)OCC` yielded a Ki [1] of 1.26 nM and a pKb [2] of 8.64.

`O=C(O)CCCCN1CCC(CNC(=O)c2c3n(c4ccccc24)CCCO3)CC1` showed a Ki [1] of 2.04 nM, a pKb [2] of 8.1 and a logD [3] of -1.3.

`O=C(CCCCN1CCC(CNC(=O)c2c3n(c4ccccc24)CCCO3)CC1)OCc1ccccc1` gave a Ki [1] of 0.00145 nM and a pKb [2] of 10.2.

With `CCOC(=O)CCCN1CCC(CNC(=O)c2c[nH]c3ccccc23)CC1` the pKb [2] was 5.84 and the Ki [5] was 0.107 µM.

— ChEMBL document CHEMBL1629440, “Synthesis and pharmacological properties of novel hydrophilic 5-HT4 receptor antagonists” (Bioorg Med Chem, 2010)
